Measurements: article PMC3381860 (Chemmedchem, 2011)
Several values for one entry are separate records, joined by “and”; a condition that tells them apart may be missing. Equal entries are not always repeated. Where two headings read alike, the source gives them in different places.

How the values were obtained:
P. falciparum (3D7) [1] = assay: P. falciparum 3D7 proliferation; assay type: cell-based, Plasmodium falciparum
[2] = Spectrophotometric titration of Fe; assay type: binding
Method in brief: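 Heme (Fe(III)PPIX) titrated with test compound from 1:1 to 16:1 mol equiv compound:heme at 23 °C in 40 % DMSO, 20 mM HEPES, pH 7.4. Soret-band and Q-band absorbance recorded after each addition. Spectra corrected for dilution by subtracting a reference cell.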

heme crystallization = assay: Parasite-free colorimetric heme crystallization inhibition; assay type: biochemical; settings: molar equivalents of compound to heme
Vero = assay: Cytotoxicity against uninfected Vero cells; assay type: cell-based; settings: for IC50: read-out: Cytotoxicity IC50 Vero, uninfected Vero cells
[3] = tested on: P. falciparum HB3 (chloroquine-sensitive); assay: P. falciparum HB3 antiplasmodial activity; assay type: cell-based, Plasmodium falciparum; settings: read-out: Antiplasmodial activity IC50 HB3
[4] = tested on: P. falciparum Dd2 (chloroquine-resistant); assay: P. falciparum Dd2 antiplasmodial activity; assay type: cell-based, Plasmodium falciparum; settings: read-out: Antiplasmodial activity IC50 Dd2
J774 = assay: Cytotoxicity against uninfected J774 cells; assay type: cell-based; settings: read-out: Cytotoxicity IC50 J774
HepG2 = assay: Cytotoxicity against uninfected HepG2 cells; assay type: cell-based; settings: read-out: Cytotoxicity IC50 HepG2
[5] = tested on: P. falciparum HB3 (chloroquine-sensitive); settings: read-out: Antiplasmodial activity IC50 HB3, ref Hawley et al. [30]; cited from earlier work
P. falciparum (3D7) [6] = settings: read-out: Antiplasmodial activity IC50 3D7, ref Hawley et al. [30]; cited from earlier work
[7] = read-out: Antiplasmodial activity IC50 3D7, 3D7, chloroquine-sensitive
[8] = read-out: P. falciparum (3D7) IC50, 3D7 strain

18-acetylbromophycolide A [Compound 7]
IC50 (P. falciparum (3D7) [1]; [7]): 241 ± 52 nM | IC50 (P. falciparum (3D7) [1]; [8]): 240 nM | decrease in Soret band (λ 402 nm) absorbance of Fe^IIIPPIX upon titration ([2]; 40 % DMSO, 20 mM HEPES, pH 7.4): 25% | Heme crystallization IC50 (heme crystallization): 2.0 mol equiv and 2.0 ± 0.15 mol equiv | IC50 (Vero): 74000 nM | fold increase in activity for P. falciparum parasites over mammalian (Vero) cells (Vero; selectivity P. falciparum vs Vero): 300 fold | IC50 [3]: 431 ± 25 nM | IC50 [4]: 304 ± 8.4 nM | IC50 (J774): 24700 nM | IC50 (HepG2): 38500 nM

CCN(CC)Cc1cc(Nc2ccnc3cc(Cl)ccc23)ccc1O [AMQ, amodiaquine, reference compound]
IC50 [5]: 8.5 nM | IC50 (P. falciparum (3D7) [6]): 7.8 nM | Heme crystallization IC50 (heme crystallization): 1.2 ± 0.19 mol equiv | Heme crystallization IC50 (heme crystallization; listed as amodiaquine): 1.2 mol equiv

CC1=C2Cc3cc(ccc3O)C(=O)O[C@H](C(C)(C)Br)CC[C@](C)(O)[C@H](Br)CC[C@]2(C)[C@@H](Br)CC1 [Compound 1, bromophycolide A]
IC50 (P. falciparum (3D7) [1]; [7]): 499 ± 51 nM | IC50 (P. falciparum (3D7) [1]; [8]): 500 nM | association constant log K of Fe^IIIPPIX–compound complex ([2]; 1:1 complexation model, 40 % DMSO, 20 mM HEPES, pH 7.4): 4.52 ± 0.18 | decrease in Soret band (λ 402 nm) absorbance of Fe^IIIPPIX upon titration ([2]; 40 % DMSO, 20 mM HEPES, pH 7.4): 45% | binding concentration at half-maximum ([2]; spectrophotometric titration experiment): 25 µM | Heme crystallization IC50 (heme crystallization): 2.5 mol equiv and 2.5 ± 0.13 mol equiv | IC50 (Vero): 34600 nM | IC50 [3]: 493 ± 44 nM | IC50 [4]: 377 ± 92 nM | IC50 (J774): 19000 nM | IC50 (HepG2): 21300 nM

CC1=C2Cc3cc(ccc3O)C(=O)O[C@H](C(C)(C)O)CC[C@](C)(O)[C@H](Br)CC[C@]2(C)[C@@H](Br)CC1 [Compound 2, bromophycolide C]
IC50 (P. falciparum (3D7) [1]; [8]): 56000 nM

C=C(C)[C@@H]1CC[C@](C)(O)[C@H](Br)CC[C@@]2(C)[C@H](Cc3cc(ccc3O)C(=O)O1)C(=C)CC[C@@H]2Br [Compound 4, bromophycolide E]
IC50 (P. falciparum (3D7) [1]; [8]): 820 nM

C=C(C)[C@@H]1CCC(C)(O)[C@H](Br)CC[C@@]2(C)C(=C(C)CC[C@@H]2Br)Cc2cc(ccc2O)C(=O)O1 (stereo partly shown) [Compound 5, bromophycolide M]
IC50 (P. falciparum (3D7) [1]; [8]): 550 nM

bromophycolide D [Compound 3]
IC50 (P. falciparum (3D7) [1]; [8]): 350 nM

debromophycolide A [Compound 6]
P. falciparum (3D7) IC50 (P. falciparum (3D7) [1]; 3D7 strain): completely inactive | IC50 (P. falciparum (3D7) [1]; [8]): > 100000 nM
